A selection: hits, their analogues and other compounds. The true share with any hit is near 1.9%.
Hck Nef HTS = inhibitors of human Hck kinase activated by Nef; P08631; Recombinant Hck-YEEI plus Nef, Z-Lyte FRET kinase assay; inhibition, % at 20 µM; actives 0.68% (n = 220,000); AID 463187;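 active means Hck-Nef kinase inhibition above about 50%, limit read from the data; inactive means inhibition below that limit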
Tb hexokinase = blocks Trypanosoma brucei hexokinase 1 activity. AID 1430. actives 0.11% (n = 220,000). recombinant TbHK1, G6PDH-coupled NADH A340. inhibition, % at 10 µM;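 active means inhibition of 50% or more in the single-dose primary screen; inactive means inhibition below 50%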
Runt-SMMHC FRET = Runt domain-CBFb-SMMHC interaction inhibition; inhibition, % at 20 µM; actives 0.74% (n = 220,000); Cerulean-Runt/Venus-CBFb-SMMHC FRET ratio 530/480, 1 h; Q01196+Q13951;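 active means mean inhibition across duplicate retests at 20 µM reaching about 50%, limit read from the data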;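 further: inhibitors lower the FRET ratio by blocking Runt binding to CBFb-SMMHC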
Target sequence (Q01196 whole entry, looked up, the tested form may be a part): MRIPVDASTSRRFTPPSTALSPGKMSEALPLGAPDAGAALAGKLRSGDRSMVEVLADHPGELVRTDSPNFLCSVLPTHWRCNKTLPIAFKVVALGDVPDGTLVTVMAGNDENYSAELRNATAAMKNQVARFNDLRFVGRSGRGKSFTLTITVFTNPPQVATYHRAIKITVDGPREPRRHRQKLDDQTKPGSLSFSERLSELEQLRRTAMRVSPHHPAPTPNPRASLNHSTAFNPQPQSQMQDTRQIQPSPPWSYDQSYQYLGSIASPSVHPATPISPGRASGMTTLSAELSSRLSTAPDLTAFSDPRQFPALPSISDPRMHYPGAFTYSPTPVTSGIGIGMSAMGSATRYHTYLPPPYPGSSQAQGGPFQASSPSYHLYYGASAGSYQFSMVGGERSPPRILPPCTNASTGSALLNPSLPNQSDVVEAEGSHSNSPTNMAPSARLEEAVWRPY
Target sequence (Q13951 whole entry, looked up, the tested form may be a part): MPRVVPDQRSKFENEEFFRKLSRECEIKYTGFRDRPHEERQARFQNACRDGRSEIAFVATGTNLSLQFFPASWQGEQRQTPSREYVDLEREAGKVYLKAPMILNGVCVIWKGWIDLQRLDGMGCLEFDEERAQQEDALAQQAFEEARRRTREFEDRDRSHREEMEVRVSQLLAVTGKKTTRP
RanGTP-Imp inh = disruptors of Ran-importin-beta complex formation – biochemical, FRET, CFP-Ran, YFP-importin-beta, homogeneous, primary screen; cell-free CFP-Ran/YFP-importin-beta FRET ratio; inhibition, % (test concentration not listed); actives 1.1% (n = 300,000); AID 2216;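 active means more than half of the replicate wells show a fall in the fluorescence ratio signal beyond about 16%, limit read from the data, passing the limit was not always enough; inconclusive means exactly half of the replicate wells pass the set limit; inactive means fewer than half of replicates pass the limit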
Runt-CBFb FRET = blocks binding of human RUNX1 Runt domain to CBFb | Q01196+Q13951 | Cerulean-Runt/Venus-CBFb FRET ratio 530/480, 1 h | inhibition, % at 20 µM | actives 0.46% (n = 220,000) | AID 1496;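 active means inhibition over about 50% at 20 µM in the single-dose screen, limit read from the data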
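test system = Cerulean-tagged RUNX1 Runt domain (FRET donor) fusion protein | reagent = Venus-CBFb binding partner, 100 nM | incubation = protein complex preformed 1 h, compound exposure 1 h, room temperature, dark | detection = FRET fluorescence | read-out basis = loss of energy transfer signal | controls = 5 µM unlabeled CBFb as full-inhibition high control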
Hck Nef conf = confirmation of Hck-Nef kinase inhibitors; shares compounds with Hck Nef HTS; Recombinant Hck-YEEI:Nef, Z-Lyte FRET kinase assay; calls only at 10 µM; actives 28% (n = 1,300);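 active means average inhibition of at least 50%, with Z-scores no higher than 3 in both the phospho-tyrosine peptide and fluorescence counterscreens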
Each line names hits and unclear results; the compound was inactive in the other large screens (follow-up assays come after a bar, where shown).

Cc1cccc(/C=N/NC(=O)Cn2nc(C)cc2C)n1	none
O=c1c(/C=C(\O)c2ccccc2)nc2ccccc2n1-c1ccccc1	RanGTP-Imp inh 71.6
CCOC(=O)c1cc2c(=O)n3ccccc3nc2n(C(C)C)c1=NC(=O)c1c(-c2ccccc2Cl)noc1C	Runt-SMMHC FRET 87.5, Runt-CBFb FRET 82.1
COc1cccc(NC(=O)Cn2c(=O)n(-c3cc(OC)c(OC)c(OC)c3)c(=O)c3ccccc32)c1	Hck Nef HTS 124 | Hck Nef conf inactive
CCCc1cc(-c2[nH]ncc2-c2ccc3c(c2)OCCCO3)c(O)cc1O	Hck Nef HTS 73.9 | Hck Nef conf active
COC(=O)C1=CN(Cc2ccc(OC)cc2)C=C(C(=O)OC)C1c1ccsc1	Runt-SMMHC FRET 134.1, RanGTP-Imp inh inconclusive, Runt-CBFb FRET 68.1
Nc1nonc1-c1nc2ccccc2n1CC(=O)N/N=C/c1ccc(-c2cccc(C(=O)O)c2)o1	Hck Nef HTS 91 | Hck Nef conf active
CCOC(=O)/C(C#N)=C/c1ccc(SC)cc1	none (no result: Runt-CBFb FRET)
O=c1cc(NCc2ccccc2)nc2n1CCCS2	RanGTP-Imp inh 19.7
COc1cc(/C=C(\C#N)C(=O)NC(C)C)ccc1OCc1ccc(C(=O)O)cc1	none
Cc1cc(/C=N/Nc2ccc([N+](=O)[O-])cn2)c(C)n1-c1ccc(C(=O)O)cc1	Hck Nef HTS 79.4 | Hck Nef conf inactive
Cc1ccc(N2C3=C(C(=O)CC(C)(C)C3)C(c3cn(C)nc3C)C3=C2CC(C)(C)CC3=O)cc1	RanGTP-Imp inh 25.6 (no result: Hck Nef HTS, Tb hexokinase, Runt-SMMHC FRET, Runt-CBFb FRET)
CC(C)n1cnc2c(Nc3cccc(Cl)c3)nc(NCCCO)nc21	Hck Nef HTS 96 | Hck Nef conf active
COC(=O)C1=CN(c2cc(C)cc(C)c2)C=C(C(=O)OC)C1c1cccc(F)c1	none (no result: Hck Nef HTS, Tb hexokinase, Runt-SMMHC FRET, Runt-CBFb FRET)
Clc1cccc(Cl)c1CNc1ccc(N2CCCC2)cc1	Hck Nef HTS 70.6 | Hck Nef conf inactive
Cc1ccc(C)c2[nH]c(=O)c(C(c3nnnn3C(C)(C)C)N3CC=C(c4ccc(F)cc4)CC3)cc12 (stereo not drawn)	none (no result: RanGTP-Imp inh)
CCOC(=O)CSc1nnc(NC(=O)c2ccco2)s1	none (no result: Hck Nef HTS, Tb hexokinase, Runt-SMMHC FRET, Runt-CBFb FRET)
Cc1nn(C)cc1S(=O)(=O)Nc1ncccn1	none (no result: Hck Nef HTS, Tb hexokinase, Runt-SMMHC FRET, Runt-CBFb FRET)
Cc1sc(-n2c(C)cc(/C=C3\SC(=S)NC3=O)c2C)c(C#N)c1C	Hck Nef HTS 71 (no result: Runt-CBFb FRET) | Hck Nef conf inactive
COc1cc([N+](=O)[O-])ccc1-c1ccc(/C=N/NC(=O)c2ccccc2O)o1	Hck Nef HTS 74 | Hck Nef conf inactive
O=C(O)c1ccc(-n2cccc2/C=N\NC(=O)c2cc3cc(Br)ccc3o2)cc1	Hck Nef HTS 53.9 | Hck Nef conf inactive
CCn1c(O)c(/C=C2\C=Nc3ccccc32)sc1=O	none
COc1ccccc1NC(=O)Cn1c(O)c(N=NC(=O)c2ccccc2O)c2ccccc21	Hck Nef HTS 91 | Hck Nef conf inactive
COc1cc(OC)cc(N(C(=O)c2ccco2)C(C(=O)NC2CCCC2)c2ccc(N3CCOCC3)cc2)c1 (stereo not drawn)	none (no result: Hck Nef HTS, Tb hexokinase, Runt-SMMHC FRET, Runt-CBFb FRET)
O=C1NC(c2ccccc2O)Nc2ccccc21 (stereo not drawn)	none (no result: Hck Nef HTS, Tb hexokinase, Runt-SMMHC FRET, Runt-CBFb FRET)
O=C(CSc1n[nH]c(-c2cccs2)n1)N1CCCc2ccccc21	none
O=C(Nc1ccc(S(=O)(=O)Nc2nccs2)cc1)c1cccc(N2C(=O)c3ccccc3C2=O)c1	none
c1ccc(-c2cc(-c3nnc4n3N=C(c3ccc5ccccc5c3)CS4)[nH]n2)cc1	Hck Nef HTS 54 | Hck Nef conf active
CCOc1ccc(S(=O)(=O)NCCC(=O)NCC(c2ccc(F)cc2)N2CCOCC2)cc1 (stereo not drawn)	none (no result: Hck Nef HTS, Tb hexokinase, Runt-SMMHC FRET, Runt-CBFb FRET)
CC(=O)N(CN1C(=O)c2ccccc2C1=O)c1ccccc1	none
CC(=O)OCCCN1c2ccccc2Nc2nnc(-c3ccccc3)cc21	none
O=C(c1cc([N+](=O)[O-])ccc1N1CCOCC1)N1CCCC1	none
Cc1ccc(S(=O)(=O)N(C)C)cc1NC(=O)COC(=O)c1ccc(Cl)cc1	none
O=C(CCN1CCN(c2ccccc2)CC1)N/N=C/c1ccc(O)c(O)c1O	Hck Nef HTS 53 | Hck Nef conf inactive
COc1ccc(-c2cn(-c3ccccc3)nc2C(=O)O)cc1OC	none (no result: Hck Nef HTS, Tb hexokinase, Runt-SMMHC FRET, Runt-CBFb FRET)
CCNC(=O)c1c(NC(=O)c2cc(-c3cc(C)ccc3O)n[nH]2)sc2c1CCCC2	Hck Nef HTS 99.9 | Hck Nef conf inactive
N#CC1=C2SCN(Cc3ccccc3)CN2C(=O)CC1c1ccc2c(c1)OCO2 (stereo not drawn)	RanGTP-Imp inh inconclusive
O=C(CSc1nc2ncccc2[nH]1)c1cccc([N+](=O)[O-])c1	none
CCOC(=O)CNC(=O)CSc1nnc(-c2ccco2)n1Cc1ccco1	none
Cc1cccc(N=C2NC(=O)/C(=C/C=C/c3ccco3)S2)c1C	Hck Nef HTS 73.5 | Hck Nef conf inactive
O=C(O)/C=C/c1ccc([N+](=O)[O-])o1	none
CCOC(=O)Nc1ccc(Oc2ccccc2)cc1	none
CCOc1cc(/C=N/NC(=O)c2ccc(-c3csc(Nc4ccc(C)cc4)n3)cc2)ccc1OCC(=O)O	Hck Nef HTS 51.6 (no result: RanGTP-Imp inh) | Hck Nef conf inactive
COc1ccc(NC(=O)c2cc3c(=O)n(C)c4ccccc4c3n2C)cc1Cl	Hck Nef HTS 61 | Hck Nef conf inactive
Cc1nccc(-c2sc(-c3cccs3)nc2C)n1	Hck Nef HTS 86.1 | Hck Nef conf inactive
COc1cc(NC(=O)c2cccs2)c(OC)cc1NC(=O)CCC(=O)Nc1ccc2ncccc2c1	Hck Nef HTS 65 | Hck Nef conf inactive
Cc1c2c(n3c(nc4ccccc43)c1C#N)N(CCN(C)C)CC2	Hck Nef HTS 55.0, Runt-SMMHC FRET 90.8 | Hck Nef conf inactive
CN(c1ccccc1)S(=O)(=O)c1nnc(NC(=O)c2ccco2)s1	none (no result: Hck Nef HTS, Tb hexokinase, Runt-SMMHC FRET, Runt-CBFb FRET)
O=C(COC(=O)c1ccccc1SCC(=O)NC1CCS(=O)(=O)C1)NC1CCS(=O)(=O)C1 (stereo not drawn)	none
N#Cc1cc2c(=O)n3ccccc3nc2n(CCCN2CCOCC2)c1=O	Hck Nef HTS 149, Runt-SMMHC FRET 62, RanGTP-Imp inh 95, Runt-CBFb FRET 77
CCOC(=O)c1cc2nc(Nc3ccc(OC)cc3)sc2s1	Hck Nef HTS 51.4 | Hck Nef conf inactive
COC(=O)/C(C#N)=C/c1c(Oc2cc(C)cc(C)c2)nc2ccccn2c1=O	none
CCN(CC)CCNC(=O)C1(O)c2cc(Br)ccc2NC(=O)N1c1ccccc1 (stereo not drawn)	none (no result: Hck Nef HTS, Tb hexokinase, Runt-SMMHC FRET, Runt-CBFb FRET)
COc1cc(C(=O)NCCCNC(=O)c2cc(OC)c(OC)c(OC)c2)cc(OC)c1OC	none (no result: Hck Nef HTS, Tb hexokinase, Runt-SMMHC FRET, Runt-CBFb FRET)
Cc1nc2ccc3nc(NC(=O)c4ccc5c(c4)OCCO5)sc3c2s1	Hck Nef HTS 87 | Hck Nef conf active
Cc1cccc(CNC(=O)c2cc(S(=O)(=O)N3CCOCC3)cn2C)c1	none (no result: Hck Nef HTS, Tb hexokinase, Runt-SMMHC FRET, Runt-CBFb FRET)
N#C/C(=C\c1ccc(OC(=O)c2ccc(Cl)s2)cc1)c1nc2ccccc2[nH]1	Hck Nef HTS 56.4 | Hck Nef conf active
O=C(CNC(=O)Cn1ccc2ccccc2c1=O)NCCCN1CCN(c2cccc(Cl)c2)CC1	RanGTP-Imp inh 20.9
O=C(C1=NN[C@@H]2C(=O)N(c3cccc(C(F)(F)F)c3)C(=O)[C@H]12)c1cnccn1	Hck Nef HTS 52.0 | Hck Nef conf inactive

Compound activity deposited in PubChem by several laboratories.
